Measurements published in ChEMBL document CHEMBL3779886, “Cassane Diterpenoids from the Pericarps of Caesalpinia bonduc” (J Nat Prod, 2016).
The source made the active and inactive calls.

Legend:
Format in all cases: functional, cell-based
SH-SY5Y [1] = assay: Neuroprotective activity against amyloid beta(25 to 35)-induced toxicity in human SH-SY5Y cells assessed as cell viability at 1 to 10 uM pretreated for 2 hrs followed by protein addition measured after 24 hrs by MTT assay
How it was run: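 Cells: high-passage SH-SY5Y (ATCC), 37 °C, 5% CO2. 2 h pretreatment with compound at 1 or 10 μM, or EGCG 10 μM, then 10 μM Aβ25−35 for 24 h with compound still present. MTT at 0.5 mg/mL final for 4 h, 37 °C; DMSO dissolution; read at 490 nm. Means ± SD, one-way ANOVA, p < 0.05.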

SH-SY5Y [2] = assay: Neuroprotective activity against H2O2-induced toxicity in human SH-SY5Y cells assessed as cell viability at 1 to 10 uM pretreated for 2 hrs followed by H2O2 addition measured after 24 hrs by MTT assay
How it was run: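 High-passage SH-SY5Y cells (ATCC), 37 °C, 5% CO2. Pretreatment for 2 h with compound at 1 or 10 μM, or N-acetylcysteine 300 μM, then 100 μM H2O2 for 24 h. Viability by MTT (0.5 mg/mL final, 4 h, 37 °C), DMSO solubilization, absorbance 490 nm. Means ± SD, one-way ANOVA, p < 0.05.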

SH-SY5Y [3] = assay: Neuroprotective activity against OGD-induced toxicity in human SH-SY5Y cells assessed as cell viability at 1 to 10 uM pretreated for 2 hrs followed by OGD induction for 1 hr measured after 24 hrs by MTT assay
How it was run: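 SH-SY5Y cells (high passage, ATCC) kept at 37 °C, 5% CO2. Pretreated with compound for 2 h, then OGD exposure (1 mg/mL as printed) for 1 h, followed by 24 h normal culture. Glucose-fed cells under normal conditions served as controls. MTT 0.5 mg/mL final, 4 h, 37 °C; DMSO; A490. Means ± SD, one-way ANOVA.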

Measured: Activity

C=C1c2ccoc2C[C@H]2[C@H]1[C@@H](OC(C)=O)[C@H](OC(C)=O)[C@@]1(O)C(C)(C)CCC(=O)[C@]21C
inactive: all assays above

COC(=O)[C@@H]1c2ccoc2C[C@H]2[C@H]1[C@@H](OC(C)=O)[C@H](OC(C)=O)[C@@]1(O)C(C)(C)CC[C@H](O)[C@]21C
inactive: all assays above

COC(=O)[C@@H]1c2ccoc2C[C@H]2[C@H]1[C@@H](O)[C@H](OC(C)=O)[C@@]1(O)C(C)(C)CCC(=O)[C@]21C
inactive: all assays above

CC(=O)O[C@@H]1[C@@H]2[C@H](Cc3occc3[C@@]2(C)O)[C@@]2(C)[C@@H](OC(C)=O)C[C@H](C)[C@@]3(C)O[C@@]23[C@H]1OC(C)=O
inactive: all assays above

COC(=O)[C@@H]1c2ccoc2C[C@H]2[C@H]1[C@@H](O)[C@H](OC(C)=O)[C@@]1(O)C(C)(C)CC[C@H](O)[C@]21C
inactive: all assays above

COC(=O)[C@@H]1c2ccoc2C[C@H]2[C@H]1[C@@H](OC(C)=O)[C@H](O)[C@@]1(O)C(C)(C)CCC(=O)[C@]21C
inactive: all assays above

C=C1c2ccoc2C[C@H]2[C@H]1CC[C@@]1(O)C(C)(C)[C@H](OC(C)=O)[C@H](OC(C)=O)[C@H](OC(C)=O)[C@]21C
inactive: all assays above

CC(=O)O[C@@H]1[C@@H]2[C@H](Cc3occc3[C@@]2(C)O)[C@@]2(C)[C@@H](OC(C)=O)CC(C)=C(C)[C@]2(O)[C@H]1OC(C)=O
inactive: all assays above

COC(=O)[C@@H]1c2ccoc2C[C@H]2[C@H]1[C@@H](OC(C)=O)[C@H](OC(C)=O)[C@@]1(O)C(C)(C)CCC[C@]21C
inactive: all assays above
